Assay results published in ChEMBL document CHEMBL3351868, “Structure-affinity relationships and pharmacological characterization of new alkyl-resorcinol cannabinoid receptor ligands: Identification of a dual cannabinoid receptor/TRPA1 channel agonist” (Bioorg Med Chem, 2014).

Legend:
[1] = Inhibition of MGL in African green monkey COS7 cells cytosolic fraction assessed as reduction in 2-arachidonoyl-[3H]-glycerol hydrolysis by scintillation counting method; assay type: cell-based, Chlorocebus aethiops; conditions: cos-7
[2] = test system: COS-7; experiment: Inhibition of MGL in African green monkey COS7 cells cytosolic fraction assessed as reduction in 2-arachidonoyl-[3H]-glycerol hydrolysis at 50 uM by scintillation counting method; assay type: cell-based; conditions: Chlorocebus aethiops
[3] = species: Homo sapiens; experiment: Selectivity index, ratio of Ki for human recombinant CB2 receptor to Ki for human recombinant CB1 receptor
[4] = species: Homo sapiens; experiment: Selectivity index, ratio of Ki for human recombinant CB1 receptor to Ki for human recombinant CB2 receptor
[5] = target: T1, Cannabinoid receptor 2 (Homo sapiens, UniProt P34972); experiment: Displacement of [3H]CP-55,940 from human recombinant CB2 receptor expressed in HEK293 cell membranes
T1 sequence (P34972 whole entry): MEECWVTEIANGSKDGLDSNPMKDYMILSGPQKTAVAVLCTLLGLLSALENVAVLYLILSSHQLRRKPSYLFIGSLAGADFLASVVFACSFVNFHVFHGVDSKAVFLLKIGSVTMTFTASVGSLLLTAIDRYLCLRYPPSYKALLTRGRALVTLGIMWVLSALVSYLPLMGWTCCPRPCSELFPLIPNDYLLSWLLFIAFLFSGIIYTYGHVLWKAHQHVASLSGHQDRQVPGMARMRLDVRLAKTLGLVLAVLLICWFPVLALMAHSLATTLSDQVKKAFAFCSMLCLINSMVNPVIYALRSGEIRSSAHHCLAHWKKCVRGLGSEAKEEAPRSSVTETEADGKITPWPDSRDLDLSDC

[6] = target: T2, Cannabinoid receptor 1 (Homo sapiens, UniProt P21554); experiment: Displacement of [3H]CP-55,940 from human recombinant CB1 receptor expressed in HEK293 cell membranes
T2 sequence (P21554 whole entry): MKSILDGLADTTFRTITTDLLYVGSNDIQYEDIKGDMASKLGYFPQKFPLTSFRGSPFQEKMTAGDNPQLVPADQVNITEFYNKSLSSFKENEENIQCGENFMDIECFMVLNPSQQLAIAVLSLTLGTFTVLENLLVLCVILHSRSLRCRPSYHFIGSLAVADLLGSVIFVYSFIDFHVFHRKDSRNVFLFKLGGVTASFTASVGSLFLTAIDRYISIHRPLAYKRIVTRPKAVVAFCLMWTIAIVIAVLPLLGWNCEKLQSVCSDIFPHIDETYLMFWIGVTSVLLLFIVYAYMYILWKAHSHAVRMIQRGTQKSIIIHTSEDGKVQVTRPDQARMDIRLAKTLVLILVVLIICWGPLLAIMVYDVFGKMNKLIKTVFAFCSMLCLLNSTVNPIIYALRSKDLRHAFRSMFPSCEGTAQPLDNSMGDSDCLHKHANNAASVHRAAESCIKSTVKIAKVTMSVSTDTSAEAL

[7] = target: T1, Cannabinoid receptor 2; experiment: Agonist activity at human recombinant CB2 receptor expressed in CHO cell membranes by [35S]GTPgammaS binding assay; assay type: functional
Summary of the method: (§1)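 Membranes from CHO cells stably expressing human CB1 or CB2, 50 µg protein per well, in Tris buffer with 100 mM NaCl, 5 mM MgCl2, 1 mM DTT, 1 mM EDTA, 0.1% BSA, pH 7.4. Incubated 60 min at 30°C with 0.1 nM [35S]GTPγS, 30 µM GDP and compound in DMSO. Nonspecific binding defined with 30 µM GTPγS. Filtration and scintillation counting. Percent change relative to DMSO control, n=6. EC50/Emax from sigmoidal fit.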

[8] = target: T1, Cannabinoid receptor 2; experiment: Agonist activity at human recombinant CB2 receptor expressed in CHO cell membranes assessed as stimulation of [35S]GTPgammaS binding relative to basal level; assay type: functional; summary of the method: as §1
[9] = test system: COS-7; experiment: Inhibition of MGL in African green monkey COS7 cells cytosolic fraction assessed as reduction in 2-arachidonoyl-[3H]-glycerol hydrolysis at 1 uM by scintillation counting method; assay type: cell-based; conditions: Chlorocebus aethiops
[10] = test system: COS-7; experiment: Inhibition of MGL in African green monkey COS7 cells cytosolic fraction assessed as reduction in 2-arachidonoyl-[3H]-glycerol hydrolysis at 10 uM by scintillation counting method; assay type: cell-based; conditions: Chlorocebus aethiops
[11] = target: T3, Fatty-acid amide hydrolase 1 (Rattus norvegicus, UniProt P97612); experiment: Inhibition of FAAH in rat brain membranes assessed as reduction in [14C] anandamide hydrolysis by scintillation counting method; assay type: cell membranes, Membrane
T3 sequence (P97612 whole entry): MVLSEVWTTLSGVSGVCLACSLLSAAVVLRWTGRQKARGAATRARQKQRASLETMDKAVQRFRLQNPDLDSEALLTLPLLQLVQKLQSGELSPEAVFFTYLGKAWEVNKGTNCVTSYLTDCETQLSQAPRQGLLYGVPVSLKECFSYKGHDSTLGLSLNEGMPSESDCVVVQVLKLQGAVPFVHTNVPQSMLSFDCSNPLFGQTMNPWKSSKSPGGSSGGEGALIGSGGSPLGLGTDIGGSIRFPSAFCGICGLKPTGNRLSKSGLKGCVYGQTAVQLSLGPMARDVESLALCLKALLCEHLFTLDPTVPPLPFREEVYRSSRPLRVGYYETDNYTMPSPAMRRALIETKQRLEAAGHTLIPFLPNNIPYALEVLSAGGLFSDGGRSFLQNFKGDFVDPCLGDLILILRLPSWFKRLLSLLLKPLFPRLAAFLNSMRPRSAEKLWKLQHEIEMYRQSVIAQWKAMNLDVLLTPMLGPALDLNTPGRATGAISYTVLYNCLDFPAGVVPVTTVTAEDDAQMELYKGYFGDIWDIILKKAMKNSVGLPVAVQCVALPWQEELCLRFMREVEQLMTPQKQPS

[12] = target: T4, Fatty-acid amide hydrolase 1 (Rattus norvegicus) (UniProt P97612); experiment: Inhibition of FAAH in rat brain membranes assessed as reduction in [14C] anandamide hydrolysis at 10 uM by scintillation counting method; assay type: cell membranes; conditions: Membrane
T4 sequence (whole entry): T3 sequence (P97612 whole entry)

[13] = target: T2, Cannabinoid receptor 1; experiment: Agonist activity at human recombinant CB1 receptor expressed in CHO cell membranes assessed as stimulation of [35S]GTPgammaS binding relative to basal level; assay type: functional; summary of the method: as §1
[14] = Cytotoxicity against mouse NIH/3T3 cells after 24 hrs by neutral red assay; assay type: cell-based; conditions: NIH3T3, 24 h
Summary of the method: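 NIH3T3 mouse fibroblasts in DMEM with 10% FCS were seeded and after 24 h exposed to compound in DMSO (5-200 µM, six replicates) for 24 h. Viability measured by neutral red uptake (3 h dye incubation, then acetic acid/ethanol extraction). IC50 derived.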

| Compound | Ratio Ki [3] | Ratio Ki [4] | Ki [5] | Ki [6] | other results |
| --- | --- | --- | --- | --- | --- |
| CCCCCc1cc(O)cc(OCCCCCCCCCN2C(=O)c3ccccc3C2=O)c1 |  |  |  |  | IC50 [1]: > 50000 nM; Imax [2]: 16.8% |
| CCCCCc1cc(O)cc(OCCCCCCCC(=O)N[C@H](C)CO)c1 | 9.32 | 0.11 | 119 nM | 12.8 nM |  |
| CCCCCCC(C)(C)c1cc(O)cc(OCCCCCCCC(=O)NC(CO)CO)c1 | 4.6 | 0.22 | 815 nM | 178 nM |  |
| CCCCCc1cc(O)cc(OCCCCCCCCCCC(=O)Nc2ccccc2)c1 | < 0.01 | > 78.2 | 128 nM | > 10000 nM | EC50 [7]: 701 nM; Emax [8]: -14.4% |
| CCCCCCc1ccc(O)cc1OCCCCCCCCCCCN1C(=O)c2ccccc2C1=O |  |  |  |  | IC50 [1]: > 50000 nM; Imax [2]: 16.3% |
| CCCCCc1cc(O)cc(OCCCCCCCCCCCCNC2CC2)c1 | > 12.1 | < 0.08 | > 10000 nM | 830 nM |  |
| CCCCCCC(C)(C)c1cc(O)cc(OCCCCCCCCCCC(=O)N[C@H](C)CO)c1 | 0.16 | 6.24 | 21.2 nM | 132 nM |  |
| CCCCCCc1ccc(OCCCCCCCCCCCNC(=O)C2CC2)cc1O |  |  | > 10000 nM | > 10000 nM |  |
| CCCCCCc1ccc(OCCCCCCCCCCCN2C(=O)c3ccccc3C2=O)cc1O |  |  |  |  | IC50 [1]: > 50000 nM; Imax [2]: 14.3% |
| CCCCCCc1ccc(O)cc1OCCCCCCCCCCCNC(=O)C1CC1 | 0.28 | 3.6 | 250 nM | 900 nM |  |
| CCCCCCCCCCC[C@@H](C[C@@H]1OC(=O)[C@H]1CCCCCC)OC(=O)CNC=O |  |  |  |  | Imax [9]: 60% |
| CCCCCCC(C)(C)c1cc(O)cc(OCCCCCCCCCCCN2C(=O)c3ccccc3C2=O)c1 |  |  |  |  | IC50 [1]: > 50000 nM; Imax [2]: 14.4% |
| CCCCCc1cc(O)cc(OCCCCCCCCCCC(=O)NN2CCCCC2)c1 | 0.38 | 2.63 | 678 nM | 1780 nM | IC50 [1]: > 10000 nM; Imax [10]: 41.6%; IC50 [11]: > 10000 nM; Imax [12]: 41% |
| CCCCCCC(C)(C)c1cc(O)cc(OCCCCCCCCCN2C(=O)c3ccccc3C2=O)c1 |  |  |  |  | IC50 [1]: > 50000 nM; Imax [2]: 18.8% |
| CCCCCc1cc(O)cc(OCCCCCCCCCCC(=O)NCc2ccccc2)c1 | < 0.02 | > 49.5 | 202 nM | > 10000 nM |  |
| CCCCCCC(C)(C)c1ccc([C@@H]2C[C@H](O)CC[C@H]2CCCO)c(O)c1 |  |  |  |  | Emax [8]: 66.5%; Emax [13]: 72.1% |
| CCCCCCC(C)(C)c1cc(O)cc(OCCCCCCCCCCCNC(=O)C2CC2)c1 | 0.31 | 3.18 | 650 nM | 2070 nM |  |
| CCCCCc1cc(O)cc(OCCCCCCCCCCC(=O)NC23CC4CC(CC(C4)C2)C3)c1 |  |  | > 10000 nM | > 10000 nM |  |
| CCCCCc1cc(O)cc(OCCCCCCCCCCC(=O)N[C@H](C)CO)c1 | 0.37 | 2.72 | 97.2 nM | 264 nM |  |

| Compound | Ratio Ki [3] | Ratio Ki [4] | Ki [5] | Ki [6] | other results |
| --- | --- | --- | --- | --- | --- |
| CCCCCCc1ccc(OCCCCCCCCCCC(=O)NC(CO)CO)cc1O |  |  | > 10000 nM | > 10000 nM |  |
| CCCCCCC(C)(C)c1cc(O)cc(OCCCCCCCC(=O)NCC(F)(F)F)c1 | 0.07 | 14.2 | 27.9 nM | 397 nM |  |
| CCCCCc1cc(O)cc(OCCCCCCCCCCCN2C(=O)c3ccccc3C2=O)c1 |  |  |  |  | IC50 [1]: > 50000 nM; Imax [2]: 15.9% |
| CCCCCc1cc(O)cc(OCCCCCCCCCCCNC(=O)C2CC2)c1 | 0.17 | 6.02 | 460 nM | 2770 nM |  |
| CCCCCc1cc(O)cc(OCCCCCCCCCN[C@H](C)CO)c1 | 1.43 | 0.7 | 1520 nM | 1060 nM |  |
| CCCCCc1cc(O)cc(OCCCCCCCCCCCNC2CC2)c1 | 0.91 | 1.1 | 1890 nM | 2080 nM |  |
| CCCCCCc1ccc(OCCCCCCCCCCC(=O)NC23CC4CC(CC(C4)C2)C3)cc1O |  |  | > 10000 nM | > 10000 nM |  |
| CCCCCCc1ccc(O)cc1OCCCCCCCCCCC(=O)NC(CO)CO | < 0.24 | > 4.22 | 2370 nM | > 10000 nM |  |
| CCCCCc1cc(O)cc(OCCCCCCCCCCC(=O)NC(CO)CO)c1 | < 0.05 | > 18.5 | 540 nM | > 10000 nM |  |
| CCCCCCC(C)(C)c1cc(O)cc(OCCCCCCCCCCC(=O)NC(CO)CO)c1 | 0.12 | 8.22 | 230 nM | 1890 nM |  |
| CCCCCc1cc(O)cc(OCCCCCCCCCCCNCc2ccccc2)c1 | 0.67 | 1.49 | 830 nM | 1240 nM |  |
| C=CCNCCCCCCCCCCCOc1cc(O)cc(CCCCC)c1 | 1.62 | 0.62 | 1850 nM | 1140 nM |  |
| CCCCCCC(C)(C)c1cc(O)cc(OCCCCCCCC(=O)N[C@H](C)CO)c1 | 2.92 | 0.34 | 50.2 nM | 17.2 nM | IC50 [14]: 69000 nM |
| CCCCCCC(C)(C)c1cc(O)cc(OCCCCCCCCCCC(=O)NC23CC4CC(CC(C4)C2)C3)c1 |  |  | > 10000 nM | > 10000 nM |  |
| C=CCNC(=O)CCCCCCCCCCOc1cc(O)cc(CCCCC)c1 | 0.12 | 8.31 | 16.4 nM | 136 nM |  |
| CCCCCc1cc(O)cc(OCCCCCCCCCCC(=O)NN(C)C)c1 | 0.22 | 4.63 | 183 nM | 845 nM | IC50 [1]: > 10000 nM; Imax [10]: 42.9%; IC50 [11]: > 10000 nM; Imax [12]: 28.2% |
| CCCCCCC(C)(C)c1cc(O)cc(OCCCCCCCC(=O)NC23CC4CC(CC(C4)C2)C3)c1 |  |  | > 10000 nM | > 10000 nM |  |
| CCCCCCc1c(O)cccc1OCCCCCCCCCCC(=O)NC12CC3CC(CC(C3)C1)C2 |  |  | > 10000 nM | > 10000 nM |  |
| CCCCCc1cc(O)cc(OCCCCCCCCCCC(=O)NCC(F)(F)F)c1 | 0.22 | 4.55 | 96.3 nM | 438 nM |  |
